From ChEMBL document CHEMBL2176870 (J Med Chem, 2012)
The source made the active and inactive calls. No cut-off for these calls is given here.

What was measured:
[1] = molecular target: T1, Enoyl-[acyl-carrier-protein] reductase [NADPH] FabI (Staphylococcus aureus, UniProt Q6GI75); assay: Inhibition of Staphylococcus aureus recombinant FabI using trans-2-octenoyl N-acetylcysteamine thioester as substrate preincubated for 60 mins
T1 sequence (Q6GI75 whole entry): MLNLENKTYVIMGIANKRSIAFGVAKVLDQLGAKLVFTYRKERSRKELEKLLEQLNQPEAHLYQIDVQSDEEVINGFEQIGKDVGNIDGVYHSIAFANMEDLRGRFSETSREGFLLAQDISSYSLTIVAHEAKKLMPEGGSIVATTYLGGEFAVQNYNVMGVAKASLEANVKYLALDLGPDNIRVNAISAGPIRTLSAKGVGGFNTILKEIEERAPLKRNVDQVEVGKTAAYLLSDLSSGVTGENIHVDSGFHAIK
Summary of the method: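 Recombinant S. aureus FabI (2 nM) in 50 mM ADA pH 6.5, 1 mM DTT, 0.006% Triton X-100, 50 mM NaCl. Preincubated 60 min at room temperature with 40 μM NADPH, 10 μM NADP+ and inhibitor in DMSO. Reaction started with 100 μM t-o-NAC. Inhibition versus untreated samples; IC50 by Langmuir fit.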

[2] = AUC (0 to infinity) in Sprague-Dawley rat kidney at 2 x 50 mg/kg, iv; type: ADME, organism-based; design: time infinity, dose 50 mg/kg, route intravenous
Summary of the method: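 Female Sprague–Dawley rats given two iv doses of 50 mg/kg. Levels measured in plasma, liver, kidney, brain, heart and lung. Cmax reported as ng/g for tissue and ng/mL for plasma; AUC(0–∞) as ng·h/mL. Half-life is the terminal elimination value.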

[3] = Toxicity in iv dosed rat; type: organism-based; settings: in vivo
Summary of the method: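 Rats given a single intravenous dose for maximum tolerated dose. A separate 2-week study used twice-daily intravenous dosing, with NOAEL set from clinical findings and macroscopic and microscopic examination. Safety pharmacology used single intravenous injections up to 200 mg/kg, assessing central nervous system and respiratory functions.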

Staphylococcus aureus [4] = assay: Antibacterial activity against methicillin-resistant Staphylococcus aureus NRS384 infected in Swiss mouse; type: functional
Summary of the method: (§1)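 Murine lethal systemic infection by intraperitoneal MRSA challenge. A single subcutaneous dose was given 5 min after infection.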

Staphylococcus aureus [5] = assay: Antibacterial activity against methicillin-resistant Staphylococcus aureus NRS384 assessed as killing activity at 600 to 1200 mg q8h with prolonged infusion of 2 hrs; type: functional, organism-based
Staphylococcus aureus [6] = assay: Antibacterial activity against community acquired methicillin-resistant Staphylococcus aureus; type: functional
Staphylococcus aureus [7] = assay: Antibacterial activity against methicillin-resistant Staphylococcus aureus NRS382 infected in Swiss mouse; type: functional; summary of the method: as §1

CCc1cc(O)c(Oc2ccc(C(N)=O)cc2F)cc1F
IC50 [1]: 0.012 µM | AUC(0-inf) [2]: 20300 ng·h/mL | MTD [3]: > 200 mg/kg | ED50 (Staphylococcus aureus [4]): 45.1 mg/kg | Activity (Staphylococcus aureus [5]): Active | MIC90 (Staphylococcus aureus [6]): ≤ 0.03 µg/mL | ED50 (Staphylococcus aureus [7]): 19.3 mg/kg
